Compound activity (PubChem)
EBI2 antag – blocks human EBI2 receptor beta-arrestin signaling. inhibition, % at 5 µM. AID 651636. 0.81% of 360,000 active. EBI2 beta-arrestin recruitment, luminescence, 7a,25-OHC stimulated. P32249; in the data active means inhibition above about 38%;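 further: enzyme fragment complementation signal reports receptor beta-arrestin coupling in cells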
CXCR6 inh – CXCR6 (human) receptor inhibition. 0.36% of 360,000 active. CHO-K1 PathHunter CXCR6 beta-arrestin, luminescence. inhibition, % at 20 µM. AID 602244; in the data active means inhibition above about 34%, passing the limit was not always enough;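 further: antagonist mode with CXCL16 agonist at 10 nM final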
H9c2 TAG inh – inhibitors of triacylglycerol accumulation | H9c2 cells, Nile Red lipid (TAG) fluorescence; cells loaded with 200 µM oleic acid | inhibition, % at 12.5 µM | 0.66% of 230,000 active;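 active means pattern-corrected inhibition of lipid staining of at least 50% with the nuclear-stain viability signal not falling by more than 50%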
APJ antag – APJ receptor antagonism; AID 2521; P35414; 0.32% of 330,000 active; inhibition, % at 20 µM; CHO-K1 APJ beta-arrestin complementation, luminescence;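 active means inhibition above about 40% at 20 µM, limit read from the data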;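 further: cells challenged with 10 nM apelin-13 agonist together with compound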
APJ ag – APJ receptor agonism. P35414. CHO-K1 APJ PathHunter beta-arrestin, luminescence; 0% DMSO wells, 100% apelin. activation, % at 20 µM. 0.11% of 330,000 active. AID 2520;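 active means activation more than six SD over the plate average, tested at 20 µM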
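Assay system: engineered CHO-K1 APJ arrestin reporter cells; Amount: 1000 CHO-K1 reporter cells seeded per well; Dosing: one dose, 20 µM compound, 1% DMSO; Times: compound stimulation 90 min at 25 °C, detection 60 min; Measured by: luminescent beta-gal fragment complementation, chemiluminescent substrate; Read-out: APJ–arrestin association signal; Controls: DMSO vs Apelin-13 10 nM.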
CCR6 antag – blocks CCL20-driven beta-arrestin recruitment at human CCR6. CHO-K1 CCR6 PathHunter beta-arrestin, luminescence, CCL20-stimulated. inhibition, % at 20 µM. 0.49% of 340,000 active. AID 493098;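 active means compounds whose inhibition of the agonist-driven luminescence signal at 20 µM reaches about 50%, limit read from the data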;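 further: cells stimulated with CCL20 at 14 nM final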
Target sequence (P51684 whole entry, looked up): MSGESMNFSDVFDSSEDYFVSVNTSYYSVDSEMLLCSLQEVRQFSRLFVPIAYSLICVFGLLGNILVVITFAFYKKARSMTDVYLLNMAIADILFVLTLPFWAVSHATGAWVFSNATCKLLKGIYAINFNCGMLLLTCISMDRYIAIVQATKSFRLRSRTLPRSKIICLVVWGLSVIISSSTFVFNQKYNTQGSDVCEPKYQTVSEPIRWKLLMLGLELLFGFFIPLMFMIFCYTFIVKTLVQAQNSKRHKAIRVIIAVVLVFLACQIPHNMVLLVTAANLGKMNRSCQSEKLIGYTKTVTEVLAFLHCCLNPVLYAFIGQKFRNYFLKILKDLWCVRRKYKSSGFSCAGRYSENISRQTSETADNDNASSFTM
EBI2 conf – confirmation of human EBI2 receptor antagonists; EBI2 beta-arrestin luminescence, 7a,25-OHC antagonism; AID 651997; 29% of 2,400 active; shares compounds with EBI2 antag; inhibition, % at 5 µM;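 active means inhibition of at least 50%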
EBI2 agonist – counter-screen for EBI2 antagonists: EBI2 agonist activity; shares compounds with EBI2 antag; EBI2-expressing cells, agonist mode, luminescence, 60 min; 0% vehicle, 100% 7α,25-dihydroxycholesterol control; activation, % at 5 µM; 2,400 tested, under 10 active; AID 652000;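 active means activation of at least 50%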
bGal cs – counter-screen for EBI2 antagonists: E. coli beta-galactosidase inhibition; shares compounds with EBI2 antag; purified beta-galactosidase, luminescent Galacton Star, 15 min; inhibition, % at 5 µM; 1% of 2,400 active; AID 652176;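 active means replicate-average signal at least 3 plate SD below neutral wells, shown as high inhibition, flagging enzyme-inhibiting false positives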;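 further: higher means stronger loss of beta-gal luminescence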
Large screens that a line does not name were inactive (follow-up assays come after a bar, where shown). Hits are enriched below; roughly 1.9% of the tested compounds scored in any of these assays.

COc1ccc(C(=O)N2CCC(O)(c3ccc(Cl)cc3)CC2)cc1OC	EBI2 antag 51.7 | EBI2 conf inactive | EBI2 agonist inactive | bGal cs inactive
O=C1C=C(c2ccccc2)C[C@@H](c2ccc(Cl)cc2)C1	none
CCOC(=O)CN1CCC(c2cc(-c3ccc(Cl)cc3)n[nH]2)CC1	EBI2 antag 39.9 (no result: H9c2 TAG inh) | EBI2 conf inactive | EBI2 agonist inactive | bGal cs inactive
COc1ccccc1N1CCN(C(=O)c2cc(-c3ccc(F)cc3)[nH]c2C)CC1	EBI2 antag 95.3 (no result: H9c2 TAG inh) | EBI2 conf 71.5 | EBI2 agonist inactive | bGal cs inactive
COc1cc(OC)cc(C(=O)NNC(=O)CN2C(=O)NC(C)(c3ccc(C)cc3)C2=O)c1 (centres undefined)	none
COc1cccc(C2=CC(=O)C[C@H](c3ccc(Cl)cc3)C2)c1	EBI2 antag 46 | EBI2 conf inactive | EBI2 agonist inactive | bGal cs inactive
O=C1/C(=C\c2ccc(Cl)cc2)CCC1CNc1ccc(Cl)cc1 (centres undefined)	EBI2 antag 47 (no result: APJ antag, APJ ag) | EBI2 conf inactive | EBI2 agonist inactive | bGal cs inactive
CC(C)Nc1ncnc2c1ncn2[C@H]1CN(Cc2ccc(-c3ccccc3)cc2)C[C@@H](CO)O1	EBI2 antag 44 (no result: APJ antag, APJ ag, CCR6 antag) | EBI2 conf inactive | EBI2 agonist inactive | bGal cs inactive
O=C(CN(Cc1ccc(Cl)cc1)C(=O)c1csnn1)NCc1ccccc1	none (no result: H9c2 TAG inh)
COc1ccc2nccc(/C=C/c3ccnc4ccc(OC)cc34)c2c1	EBI2 antag 38 | EBI2 conf inactive | EBI2 agonist inactive | bGal cs inactive
Brc1ccc(-c2nnc3sc(CN4CCc5ccccc5C4)cn23)cc1	none (no result: APJ antag, APJ ag)
COc1ccc(S(=O)(=O)N2CCN(C(=O)c3cc(C)nc4ccccc34)CC2)cc1OC	none
COc1ccc2nc(C)cc(SCC(=O)N/N=C/c3cccc4ccccc34)c2c1	EBI2 antag 46 (no result: H9c2 TAG inh) | EBI2 conf inactive | EBI2 agonist inactive | bGal cs inactive
Cc1cc2nc(-c3ccc(C#N)cc3)c(Cc3cccc(F)c3)n2c(C)c1Br	EBI2 antag 44 (no result: H9c2 TAG inh, APJ antag, APJ ag, CCR6 antag) | EBI2 conf inactive | EBI2 agonist inactive | bGal cs inactive
CCCCNc1c(-c2ccc(OC)c(SC(C)CC)c2)nc2ccc(Cl)cn12 (centres undefined)	none
Cc1ccc(NC(=O)C(C)OC(=O)COc2cccc(C(F)(F)F)c2)cc1 (centres undefined)	none
CCN(c1ccc(NC(=O)COC(=O)c2ccc(C)s2)cc1)C(C)C	EBI2 antag 50 | EBI2 conf inactive | EBI2 agonist inactive | bGal cs inactive
Cn1c(=O)c2[nH]c(Cc3cccc4ccccc34)nc2n(C)c1=O	none (no result: APJ antag, APJ ag)
CN(Cc1ccc(C(C)(C)C)cc1)C(=O)C1CCN(C(=O)Nc2ccccc2)CC1	none
O=C(Nc1ccc(Oc2ccccc2)nc1)C1CCCCN1Cc1cccc(OCCO)c1 (centres undefined)	EBI2 antag 63 (no result: H9c2 TAG inh) | EBI2 conf 58 | EBI2 agonist inactive | bGal cs inactive
Cc1cc(Cl)ccc1Oc1ncc(-c2ccc(Cl)cc2)cn1	EBI2 antag 59.5 | EBI2 conf inactive | EBI2 agonist inactive | bGal cs inactive
Clc1ccc(-c2ccccc2)cn1	none
COc1ccc(OC)c(C2=Nn3c(nnc3-c3cccc(OC(C)C)c3)SC2)c1	EBI2 antag 46 (no result: H9c2 TAG inh) | EBI2 conf inactive | EBI2 agonist inactive | bGal cs inactive
CN1C(=O)c2ccc(C(=O)Nc3ccc4c(c3)OCO4)cc2C1=O	EBI2 antag 44.8 | EBI2 conf inactive | EBI2 agonist inactive | bGal cs inactive
Cc1sc(NC(=O)c2ccco2)c(CN2CCN(c3ccccc3)CC2)c1C	EBI2 antag 40 (no result: H9c2 TAG inh) | EBI2 conf inactive | EBI2 agonist inactive | bGal cs inactive
